In article PMC12239663 (Journal of the American Chemical Society, 2024):
Where two headings read alike, the source gives them in different places.

What was measured:
[1] = target: T1, SgvP (Streptomyces griseoviridis, UniProt R9USI6); assay: Type I binding spectra, titration of SgvP with 2
[2] = target: T1, SgvP; type: biochemical; settings: Fdx/Fdr, Opt13, NADP+, TCEP, no apparent intermediates detected
Procedure, shortened: (§1)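 Reactions were run under standard conditions, with a control reaction lacking P450. Peaks containing m/z 496 and m/z 512 were taken as singly- and doubly-oxidized by-products.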

[3] = target: T1, SgvP; assay: In vitro reconstitution of C–S bond formation, SgvP with CamB/CamA; type: biochemical; settings: CamB/CamA as redox partners, relative to Fdx/Fdr
[4] = system: SgvP-RhFRed; assay: Enzymatic reaction with SgvP-RhFRed chimera; type: biochemical, Streptomyces griseoviridis; settings: NADP+, Opt13 for NADPH regeneration; without TCEP; LC-MS
[5] = system: FNS2; assay: Activity of homolog P450-RhFRed chimera FNS2; type: biochemical; settings: cell lysates, range of conditions
[6] = system: NK82; assay: Activity of homolog P450-RhFRed chimera NK82; type: biochemical; settings: cell lysates, range of conditions
[7] = system: YY64; assay: Activity of homolog P450-RhFRed chimera YY64; type: biochemical; settings: cell lysates, range of conditions
[8] = system: SgvP P237T; assay: Enzymatic reaction with SgvP mutant P237T; type: biochemical, Streptomyces griseoviridis; settings: substrate 2; same reaction conditions as wild-type SgvP
[9] = system: SgvP P237T with A238 mutated to threonine; assay: Enzymatic reaction with SgvP double mutant P237T, A238 to threonine; type: biochemical, Streptomyces griseoviridis; settings: substrate 2; P237T activity partially rescued by mutating A238 to threonine
[10] = system: SgvP L337F; assay: Enzymatic reaction with SgvP mutant L337F; type: biochemical, Streptomyces griseoviridis; settings: substrate 2; same reaction conditions as wild-type SgvP
Procedure, shortened: as §1

[11] = system: SgvP mutants; assay: LC-MS by-product analysis of reactions with SgvP mutants; type: biochemical, Streptomyces griseoviridis; settings: singly- (m/z = 496) and doubly-oxidized (m/z = 512) by-products, substrate 2
Procedure, shortened: as §1

[12] = Stability under air at ambient temperature; type: physicochemical; settings: two weeks
[13] = Stability in aqueous buffer; type: physicochemical
[14] = Behavior toward chemical oxidants; type: physicochemical

Question: Which binding spectrum type ([1]; SgvP incubated with various concentrations of 2) does the source give for pre-griseoviridin [compound 2] here?
Answer: characteristic type I binding spectrum

Question: What about the “Kd relative to that of TleB (fold lower)” value ([1]; SgvP–2 Kd lower than TleB Kd) of the same substance?
Answer: 2.5 fold

Question: And the “Kd relative to that of PtmO5” value ([1]; SgvP–2 Kd vs PtmO5 Kd)?
Answer: one order of magnitude higher

Question: And the “λmax after shift on binding of 2” value ([1]; type I binding spectrum, λmax shifted from 421 nm)?
Answer: 386 nm

Question: And the “conversion to griseoviridin (1)” value [2]?
Answer: nearly full conversion to griseoviridin (1) in approximately three hours

Question: And the “conversion to griseoviridin (1)” value [3]?
Answer: Analogous results

Question: What about the “product of incubation with SgvP-RhFRed” value [4] of the same substance?
Answer: yielded only disulfide

Question: And the “activity of homolog chimera with 2” value [5]?
Answer: none of the homologs exhibited any activity

Question: And the “activity of homolog chimera with 2” value [6]?
Answer: none of the homologs exhibited any activity

Question: What about the “activity of homolog chimera with 2” value [7] of the same substance?
Answer: none of the homologs exhibited any activity

Question: What about the “NMR yield of griseoviridin” value [8] of the same substance?
Answer: 7%

Question: And the “NMR yield of griseoviridin” value [9]?
Answer: 25%

Question: What about the “activity relative to wild-type enzyme” value [10] of the same substance?
Answer: comparable – if not slightly enhanced – activity to the wild-type enzyme

Question: And the by-products formed [11]?
Answer: several oxidized by-products had formed

Question: What about the “stability: degradation” value [12] of the same substance?
Answer: remarkably stable, with no discernable degradation even after two weeks

Question: What about the “disulfide formation with TCEP” value ([13]; TCEP added to the reaction mixture as a reductant) of the same substance?
Answer: disulfide formation was effectively prevented

Question: And the “product in absence of SgvP-RhFRed or in buffer and co-solvent alone” value ([13]; aqueous conditions, exposure to oxygen, no TCEP, LC-MS)?
Answer: disulfide as the only product

Question: What about the “production of 1 with chemical oxidants” value ([14]; mCPBA or basic H2O2) of the same substance?
Answer: we did not observe the production of 1

Question: And the “outcome of treatment with mCPBA” value ([14]; mCPBA, crude NMR, sulfinic and sulfonic acids of 2 tentatively detected by LC-MS)?
Answer: intractable mixture

Question: And the “outcome of treatment with basic H2O2” value ([14]; series of basic hydrogen peroxide conditions)?
Answer: ester hydrolysis, S-oxidation, or broad degradation
